Experimental data published in publication PMC11293336 (Cell Reports Medicine, 2024).

Legend:
[1] = Plasma pharmacokinetics of oral terameprocol, GATOR trial; assay type: in vivo, human; details: for AUC(0-inf): AUCINF
[2] = tested on: patients with recurrent high-grade glioma; assay: Dose-limiting toxicities and adverse events of oral terameprocol, GATOR trial; assay type: in vivo, human
Method in brief: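 Patients ≥18 y with recurrent supratentorial grade III–IV glioma took oral capsules once daily, days 1–5 every 28 days, fasted; an amended cohort took 6,000 mg/day with a meal within 30 min. 3+3 escalation over 1,200–6,000 mg/day. DLT window was the first 4 weeks: ANC <500/μL, platelets <25,000/μL, febrile neutropenia, hematologic toxicity preventing >80% of dose, grade 3–4 seizure/intracranial hemorrhage, grade 3 QTcF. AEs CTCAE-graded.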

[3] = oral 6,000 mg fed, cycle 1 day 4, actual values of 2 patients
[4] = DLT, 2,400 mg/day EXP (expanded dose cohort), N=4
[5] = DLT, 6,000 mg/day with meal, N=4

COc1ccc(C[C@@H](C)[C@@H](C)Cc2ccc(OC)c(OC)c2)cc1OC [terameprocol, meso-tetra-O-methyl nordihydroguaiaretic acid]
Cmax ([1]; human, plasma, po, 1200 mg, Cmax, oral 1,200 mg fasted, cycle 1 day 1, mean ± SD): 30 ± 10 ng/mL
Cmax ([1]; human, plasma, po, 1200 mg, Cmax, oral 1,200 mg fasted, cycle 1 day 4, mean ± SD): 30 ± 30 ng/mL
half-life ([1]; human, plasma, po, 1200 mg, T1/2, oral 1,200 mg fasted, cycle 1 day 1, 1 patient): 1.9 h
Cmax ([1]; human, plasma, po, 2400 mg, Cmax, oral 2,400 mg fasted, cycle 1 day 1, mean ± SD): 100 ± 50 ng/mL
Cmax ([1]; human, plasma, po, 2400 mg, Cmax, oral 2,400 mg fasted, cycle 1 day 4, mean ± SD): 100 ± 60 ng/mL
half-life ([1]; human, plasma, po, 2400 mg, T1/2, oral 2,400 mg fasted, cycle 1 day 4, mean ± SD): 24.8 ± 6.2 h
Cmax ([1]; human, plasma, po, 3600 mg, Cmax, oral 3,600 mg fasted, cycle 1 day 1, mean ± SD): 280 ± 190 ng/mL
Cmax ([1]; human, plasma, po, 3600 mg, Cmax, oral 3,600 mg fasted, cycle 1 day 4, mean ± SD): 250 ± 140 ng/mL
half-life ([1]; human, plasma, po, 3600 mg, T1/2, oral 3,600 mg fasted, cycle 1 day 1, mean ± SD): 6 ± 0.6 h
half-life ([1]; human, plasma, po, 3600 mg, T1/2, oral 3,600 mg fasted, cycle 1 day 4, mean ± SD): 6.5 ± 0.8 h
Cmax ([1]; human, plasma, po, 4800 mg, Cmax, oral 4,800 mg fed, cycle 1 day 4, 1 patient): 230 ng/mL
half-life ([1]; human, plasma, po, 4800 mg, T1/2, oral 4,800 mg fed, cycle 1 day 4, 1 patient): 10.7 h
Tmax ([1]; human, plasma, po, 4800 mg, oral 4,800 mg fed, cycle 1 day 4, 1 patient): 5.9 h
AUC(0-inf) ([1]; human, plasma, po, 6000 mg, oral 6,000 mg fasted, cycle 1 day 1, 1 patient): 1900 ng·h/mL
AUC(0-inf) ([1]; human, plasma, po, 6000 mg, oral 6,000 mg fed, cycle 1 day 1, mean ± SD): 2400 ± 1800 ng·h/mL
Cmax ([1]; human, plasma, po, 6000 mg, Cmax, oral 6,000 mg fasted, cycle 1 day 1, mean ± SD): 200 ± 120 ng/mL
Cmax ([1]; human, plasma, po, 6000 mg, Cmax, oral 6,000 mg fed, cycle 1 day 1, mean ± SD): 330 ± 310 ng/mL
Cmax ([1]; human, plasma, po, 6000 mg, Cmax, oral 6,000 mg fed, cycle 1 day 4, mean ± SD): 600 ± 570 ng/mL
half-life ([1]; human, plasma, po, 6000 mg, T1/2, oral 6,000 mg fasted, cycle 1 day 4, 1 patient): 14.9 h
half-life ([1]; human, plasma, po, 6000 mg, T1/2, oral 6,000 mg fed, cycle 1 day 1, mean ± SD): 6.6 ± 2.2 h
Tmax ([1]; human, plasma, po, 6000 mg, oral 6,000 mg fasted, cycle 1 day 1, median (range; n)): 4 h
Tmax ([1]; human, plasma, po, 6000 mg, oral 6,000 mg fed, cycle 1 day 1, median (range; n)): 4.1 h
Tmax ([1]; human, plasma, po, 6000 mg, oral 6,000 mg fed, cycle 1 day 4, median (range; n)): 8 h
T1/2 ([1]; oral 1,200 mg fasted, cycle 1 day 4, actual values of 2 patients): 3.1 h
AUCINF ([1]; oral 2,400 mg fasted, cycle 1 day 1, actual values of 2 patients): 0.7 μg∗h/mL
T1/2 ([1]; oral 6,000 mg fasted, cycle 1 day 1, actual values of 2 patients): 14.9 h
Cmax ([1]; oral 6,000 mg fasted, cycle 1 day 4, actual values of 2 patients): 150 ng/mL
AUCINF [1, 3]: 4.4 μg∗h/mL
T1/2 [1, 3]: 6.5 h
% of patients with DLT per dose level ([2]; 1,200 mg/day, N=3): 0%
% of patients with DLT per dose level ([2]; 2,400 mg/day EXP (expanded dose cohort), N=4): 0%
% of patients with DLT per dose level ([2]; 2,400 mg/day, N=3): 33%
% of patients with DLT per dose level ([2]; 3,600 mg/day, N=3): 0%
% of patients with DLT per dose level ([2]; 6,000 mg/day with meal, N=4): 0%
% of patients with DLT per dose level ([2]; 6,000 mg/day, N=3): 0%
tolerability of oral terameprocol ([2]; 1,200-6,000 mg/day, days 1–5 every 28 days): without major toxicities and generally well tolerated and safe and well tolerated
patients who experienced DLT ([2]; DL2fasted 2,400 mg/day cohort): 1/3
DLT ([2]; DL3fasted 3,600 mg/day, three patients): no DLTs
DLT ([2]; DL4fasted 6,000 mg/day, three patients): no DLTs
DLT ([2]; DL4fed 6,000 mg/day with food): No DLTs
<80% of expected terameprocol dose due to hematologic toxicity ([2]; DLT, 1,200 mg/day, N=3): 0
Febrile neutropenia ([2]; DLT, 1,200 mg/day, N=3): 0
Grade 3–4 non-hematologic toxicity ([2]; DLT, 1,200 mg/day, N=3): 0
Grade 3–4 seizure or intracranial hemorrhage ([2]; DLT, 1,200 mg/day, N=3): 0
Platelets <25,000/mm^3 ([2]; DLT, 1,200 mg/day, N=3): 0
<80% of expected terameprocol dose due to hematologic toxicity [2, 4]: 0
Febrile neutropenia [2, 4]: 0
Grade 3–4 non-hematologic toxicity [2, 4]: 0
Grade 3–4 seizure or intracranial hemorrhage [2, 4]: 0
Platelets <25,000/mm^3 [2, 4]: 0
<80% of expected terameprocol dose due to hematologic toxicity ([2]; DLT, 2,400 mg/day, N=3): 0
Febrile neutropenia ([2]; DLT, 2,400 mg/day, N=3): 0
Grade 3–4 non-hematologic toxicity ([2]; DLT, 2,400 mg/day, N=3): 1
Grade 3–4 seizure or intracranial hemorrhage ([2]; DLT, 2,400 mg/day, N=3): 0
Platelets <25,000/mm^3 ([2]; DLT, 2,400 mg/day, N=3): 0
<80% of expected terameprocol dose due to hematologic toxicity ([2]; DLT, 3,600 mg/day, N=3): 0
Febrile neutropenia ([2]; DLT, 3,600 mg/day, N=3): 0
Grade 3–4 non-hematologic toxicity ([2]; DLT, 3,600 mg/day, N=3): 0
Grade 3–4 seizure or intracranial hemorrhage ([2]; DLT, 3,600 mg/day, N=3): 0
Platelets <25,000/mm^3 ([2]; DLT, 3,600 mg/day, N=3): 0
<80% of expected terameprocol dose due to hematologic toxicity [2, 5]: 0
Febrile neutropenia [2, 5]: 0
Grade 3–4 non-hematologic toxicity [2, 5]: 0
Grade 3–4 seizure or intracranial hemorrhage [2, 5]: 0
Platelets <25,000/mm^3 [2, 5]: 0
<80% of expected terameprocol dose due to hematologic toxicity ([2]; DLT, 6,000 mg/day, N=3): 0
Febrile neutropenia ([2]; DLT, 6,000 mg/day, N=3): 0
Grade 3–4 non-hematologic toxicity ([2]; DLT, 6,000 mg/day, N=3): 0
Grade 3–4 seizure or intracranial hemorrhage ([2]; DLT, 6,000 mg/day, N=3): 0
Platelets <25,000/mm^3 ([2]; DLT, 6,000 mg/day, N=3): 0
patients off treatment due to toxicity ([2]; all dose levels): No patients
